{"data": "Assay results gathered from unrelated publications", "SLC10A2": "Ileal sodium/bile acid cotransporter (SLC10A2, Homo sapiens, UniProt Q12908)", "SETD7": "Histone-lysine N-methyltransferase SETD7 (SETD7, Homo sapiens, UniProt Q8WTS6)", "CNR2": "Cannabinoid receptor 2 (CNR2, Homo sapiens, UniProt P34972)", "HSD11B1": "11-beta-hydroxysteroid dehydrogenase 1 (HSD11B1, Homo sapiens, UniProt P28845)", "note": "Each line is one published result; the experiments were not run side by side."}
{"SMILES": "CC(C)(C#N)c1cc(Cn2cncn2)cc(C(C)(C)C#N)c1", "target": "SLC10A2", "test": "transporter uptake, inhibitor, radiometric", "conditions": "1 mM", "inhibition [%]": 36.8}
{"SMILES": "O=C(Oc1cc(O)cc2c1C[C@@H](OC(=O)c1cc(O)c(O)c(O)c1)[C@@H](c1cc(O)c(O)c(O)c1)O2)c1cc(O)c(O)c(O)c1", "target": "SETD7", "test": "cell-free assay", "conditions": "10 µM", "inhibition [%]": 28}
{"SMILES": "C[C@@H](O)[C@H]1C(=O)N2C(C(=O)O)=C(S[C@@H]3CN[C@H](C(=O)N(C)C)C3)[C@H](C)[C@H]12", "target": "SLC10A2", "test": "transporter uptake, inhibitor, radiometric", "conditions": "1 mM", "inhibition [%]": "< 10"}
{"SMILES": "Oc1cccc(Nc2nc(-c3ccc(F)cc3F)cs2)c1", "target": "CNR2", "test": "cell-free assay", "conditions": "10 µM", "inhibition [%]": 35.3}
{"SMILES": "O=C(O)c1cc(O)c2c(c1)[C@H]([C@H]1c3cc(C(=O)O)cc(O)c3C(=O)c3c(O[C@@H]4O[C@H](CO)[C@@H](O)[C@H](O)[C@H]4O)cccc31)c1cccc(O[C@@H]3O[C@H](CO)[C@@H](O)[C@H](O)[C@H]3O)c1C2=O", "target": "SETD7", "test": "cell-free assay", "conditions": "10 µM", "inhibition [%]": 36}
{"SMILES": "C=C(CC)C(=O)c1ccc(OCC(=O)O)c(Cl)c1Cl", "target": "HSD11B1", "test": "enzyme activity, inhibitor", "conditions": "20 µM, lysate", "inhibition [%]": "< 40"}
{"SMILES": "CN(C)c1ccc2nc3ccc(=[N+](C)C)cc-3sc2c1", "target": "SETD7", "test": "cell-free assay", "conditions": "10 µM", "inhibition [%]": 35}
{"SMILES": "CN(C)CCCN1c2ccccc2Sc2ccc(Cl)cc21", "target": "HSD11B1", "test": "enzyme activity, inhibitor", "conditions": "20 µM, lysate", "inhibition [%]": "< 40"}
{"SMILES": "CN1CCN(CCCOc2ccc(=O)n(-c3ccc(Cl)c(Cl)c3)n2)CC1", "target": "CNR2", "test": "ligand displacement", "conditions": "1 µM", "inhibition [%]": 27.4}
{"SMILES": "Cc1ccc(Nc2nccc(N(C)c3ccc4c(C)n(C)nc4c3)n2)cc1S(N)(=O)=O", "target": "G protein-coupled receptor kinase 5 (GRK5, Homo sapiens, UniProt P34947)", "test": "enzyme activity, inhibitor", "conditions": "0.3 µM", "inhibition [%]": -6}
{"SMILES": "CCCCC(CC)CNC(=N)NC(=N)NCCCCCCNC(=N)NC(=N)NCC(CC)CCCC (stereo not drawn)", "target": "SETD7", "test": "cell-free assay", "conditions": "10 µM", "inhibition [%]": -110}
{"SMILES": "COc1cc(NC(C)=O)c(Cl)cc1C(=O)Nc1nccs1", "target": "CNR2", "test": "cell-free assay", "conditions": "10 µM", "inhibition [%]": 25}
{"SMILES": "CCOC(=O)C1=C(COCCN)NC(C)=C(C(=O)OC)C1c1ccccc1Cl (stereo not drawn)", "target": "SLC10A2", "test": "transporter uptake, inhibitor, radiometric", "conditions": "1 mM", "inhibition [%]": 95.5}
{"SMILES": "O=C(NC[C@H]1CN(c2ccc(N3CCOCC3=O)cc2)C(=O)O1)c1ccc(Cl)s1", "target": "Coagulation factor X (F10, Homo sapiens, UniProt P00742)", "test": "enzyme activity, inhibitor, absorbance", "conditions": "0.1 µM", "inhibition [%]": 88.6}
{"SMILES": "CN1CC(Oc2cnc(C#N)cc2-c2ccn3nc(NC(=O)C4CC4)cc3c2)C1", "target": "Phosphatidylinositol 5-phosphate 4-kinase type-2 alpha (PIP4K2A, Homo sapiens, UniProt P48426)", "test": "enzyme activity, inhibitor", "conditions": "1 µM", "inhibition [%]": 3}
{"SMILES": "COc1cc(NC(C)CCCN)c2ncccc2c1 (stereo not drawn)", "target": "SETD7", "test": "cell-free assay", "conditions": "10 µM", "inhibition [%]": -19}
{"SMILES": "O=C(c1ccccc1)c1ccc2n1CCC2C(=O)O (stereo not drawn)", "target": "SLC10A2", "test": "transporter uptake, inhibitor, radiometric", "conditions": "1 mM", "inhibition [%]": "< 10"}
{"SMILES": "C=CC1=C(C)c2cc3[nH]c(cc4nc(cc5[nH]c(cc1n2)c(C)c5CCC(=O)O)C(CCC(=O)O)=C4C)c(C)c3C=C", "target": "SETD7", "test": "cell-free assay", "conditions": "10 µM", "inhibition [%]": 34}
{"SMILES": "CC(=O)N[C@H]1CSSC[C@@H](C(=O)N[C@@H](Cc2c[nH]c3ccccc23)C(N)=O)NC(=O)[C@H](Cc2ccccc2)NC(=O)[C@H](CCCNC(=N)N)NC1=O", "target": "Melanocortin receptor 5 (MC5R, Homo sapiens, UniProt P33032)", "test": "ligand displacement, radioligand", "conditions": "10 µM, 40 min", "inhibition [%]": 0}
{"SMILES": "NS(=O)(=O)c1cc2c(cc1Cl)N=CNS2(=O)=O", "target": "SLC10A2", "test": "transporter uptake, inhibitor, radiometric", "conditions": "1 mM", "inhibition [%]": 25.3}
{"SMILES": "CC(C)c1ncccc2nc(N)nc1-2", "target": "72 kDa type IV collagenase (MMP2, Homo sapiens, UniProt P08253)", "test": "enzyme activity, inhibitor", "conditions": "50 µM", "inhibition [%]": 52}
{"SMILES": "O=C(c1ccc(Cl)cc1)N(Cc1ccccc1)C1CCCCC1", "target": "Beta-2 adrenergic receptor (ADRB2, Homo sapiens, UniProt P07550)", "test": "cell-free assay", "conditions": "10 µM", "inhibition [%]": 1.6}
{"SMILES": "CN(CCOc1ccc(CC2SC(=O)NC2=O)cc1)c1ccccn1 (stereo not drawn)", "target": "HSD11B1", "test": "enzyme activity, inhibitor", "conditions": "20 µM, lysate", "inhibition [%]": "< 40"}
{"SMILES": "CCCNc1nc2ccccc2n1Cc1ccc(Cl)cc1", "target": "D(1B) dopamine receptor (DRD5, Homo sapiens, UniProt P21918)", "test": "ligand displacement", "conditions": "10 µM", "inhibition [%]": 69.6}
{"SMILES": "C=CCSCC1Nc2cc(Cl)c(S(N)(=O)=O)cc2S(=O)(=O)N1 (stereo not drawn)", "target": "SLC10A2", "test": "transporter uptake, inhibitor, radiometric", "conditions": "1 mM", "inhibition [%]": 57.9}
{"SMILES": "CCN(c1cc(C#CCN2CCOCC2)cc(C(=O)NCc2c(C)cc(C)[nH]c2=O)c1C)[C@H]1CC[C@H](N(C)CCOC)CC1", "target": "SETD7", "test": "enzyme activity, inhibitor", "conditions": "1 µM", "inhibition [%]": 6}
{"SMILES": "O=C(O)CCCCCCCCCCCC[C@@H]1C=CCC1", "target": "SETD7", "test": "cell-free assay", "conditions": "10 µM", "inhibition [%]": -48}
{"SMILES": "CC(CCc1ccccc1)NCC(O)c1ccc(O)c(C(N)=O)c1 (stereo not drawn)", "target": "SLC10A2", "test": "transporter uptake, inhibitor, radiometric", "conditions": "1 mM", "inhibition [%]": 38.6}
{"SMILES": "O=C1C=CC(=O)c2c(O)cccc21", "target": "SETD7", "test": "cell-free assay", "conditions": "10 µM", "inhibition [%]": 13}
{"SMILES": "NS(=O)(=O)c1cc2c(cc1C(F)(F)F)NC(Cc1ccccc1)NS2(=O)=O (stereo not drawn)", "target": "SLC10A2", "test": "transporter uptake, inhibitor, radiometric", "conditions": "1 mM", "inhibition [%]": 64.5}
